From ChEMBL document CHEMBL4828720, “Macrocyclic Immunoproteasome Inhibitors as a Potential Therapy for Alzheimer's Disease” (J Med Chem, 2021)
Calls of active or inactive are those of the source. No cut-off for these calls is given here.

Key:
Mus musculus [1] = assay: Cognitive enhancing effect in Tg2576 mouse assessed as shorter distances travelled before reaching the escape platform at 10 mg/kg, iv administered twice weekly and measured after 5 days by Morris water maze test; format: functional, organism-based; settings: time 5.0 day
In short: (§1)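 Tg2576 mice, 9 months old, given 10 mg/kg twice weekly for 3 weeks. Morris water maze in 25 ± 1 °C water, platform hidden 1-1.5 cm below surface. Three 60-s trials a day from randomized start points for 5 days. Swim paths tracked from an overhead camera. Single probe trial on day 6 scored as time in target quadrant. n=5 treated, n=12 control on days 4-5; Student's t-test.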

[2] = Metabolic stability in ICR mouse liver homogenate at 1 uM measured upto 20 mins by LC-MS/MS analysis; format: ADME, tissue-based; settings: tissue homogenate
In short: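 Tissues from male ICR mice, 7 weeks old. Heparinized (25 IU/mL) whole blood, or liver homogenized in ice-cold PBS, prewarmed to 37 °C and spiked to a final 1 μM. Samples taken at 0, 10 and 30 min (blood) or 0, 10 and 20 min (liver). […] Remaining drug quantified by C18 LC-MS/MS.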

[3] = target: Proteasome subunit beta type-9 (Mus musculus) (UniProt P28076); assay: Inhibition of LMP2 in mouse BV-2 cells assessed as reduction in LPS-stimulated IL-1alpha release by ELISA
Mus musculus [4] = assay: Cognitive enhancing effect in Tg2576 mouse assessed as latency to enter dark compartment at 10 mg/kg, iv administered twice weekly and measured on 7 and 8 days by step-through passive avoidance test; format: functional, organism-based; settings: time 7-8 day
In short: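 Tg2576 mice (9-month-old), 10 mg/kg twice weekly for 3 weeks. Step-through passive avoidance run 48 h after the probe test. Learning trial: 0.45 mA, 3 s shock on entering the dark room. Testing trial 24 h later (day 8) without shock, timed as latency to re-enter the dark chamber from the lighted compartment. n=5; Student's t-test.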

[5] = target: T1, Proteasome subunit beta type-9 (Mus musculus) (UniProt P28076); assay: Inhibition of LMP2 in ICR mouse brain homogenate at 10 mg/kg, iv after 1 hr; format: organism-based
T1 sequence (whole entry): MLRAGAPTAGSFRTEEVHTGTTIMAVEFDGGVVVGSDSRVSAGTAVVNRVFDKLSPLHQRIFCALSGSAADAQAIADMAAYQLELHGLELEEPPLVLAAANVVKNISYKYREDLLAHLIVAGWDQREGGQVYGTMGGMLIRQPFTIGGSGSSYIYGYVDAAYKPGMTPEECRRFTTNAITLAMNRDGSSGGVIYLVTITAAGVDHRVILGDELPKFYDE
In short: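 ICR mice received a single intravenous dose of 10 mg/kg. Brain homogenates taken at 1 h post-dose were assayed for compound level and for LMP2 activity.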

[6] = Toxicity in ICR mouse; settings: in vivo
[7] = target: T2, Proteasome subunit beta type-8 (Homo sapiens, UniProt P28062); assay: Inhibition of human 20S proteasome LMP7 using Ac-ANW-AMC as fluorogenic substrate measured every minute for 1 hr by fluorescence assay
T2 sequence (P28062 whole entry): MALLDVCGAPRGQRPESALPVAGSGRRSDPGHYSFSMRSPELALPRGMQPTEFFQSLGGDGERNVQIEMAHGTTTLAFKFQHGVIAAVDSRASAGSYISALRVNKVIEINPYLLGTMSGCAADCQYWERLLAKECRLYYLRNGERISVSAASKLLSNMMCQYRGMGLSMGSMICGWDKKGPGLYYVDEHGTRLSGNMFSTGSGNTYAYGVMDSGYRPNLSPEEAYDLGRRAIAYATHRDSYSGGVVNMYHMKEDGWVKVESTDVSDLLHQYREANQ
In short: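 Purified human 20S constitutive or immunoproteasome, 50 ng in 20 mM Tris-HCl, 0.5 mM EDTA, 0.035% SDS, pH 8.0. Preincubated 1 h with inhibitor at 3-10,000 nM (8 concentrations). Substrates at 100 μM: Ac-PAL-AMC (LMP2), Ac-nLPnLD-AMC (Y), Ac-ANW-AMC (LMP7). Ac-WLA-AMC (X) at 20 μM. AMC fluorescence (360/460 nm) read each minute for 1 h; 3 replicates.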

Mus musculus [8] = assay: Cognitive enhancing effect in Tg2576 mouse assessed as improvement in spatial learning and memory by measuring increase in time spent in target quadrant at 10 mg/kg, iv administered twice weekly and measured after 6 days during probe trial by Morris water maze test; format: functional, organism-based; settings: time 6.0 day; in short: as §1
[9] = target: Proteasome subunit beta type-9 (Mus musculus) (UniProt P28076); assay: Inhibition of LMP2 in mouse BV-2 cells
[10] = test system: Proteasome subunit beta type-9 (Canis lupus familiaris); assay: Inhibition of canine 20S proteasome LMP2 activity in MDCK-II cells using Ac-PAL-AMC as fluorogenic substrate by fluorescence assay
Homo sapiens = organism: Homo sapiens; assay: Selectivity index, ratio of IC50 for inhibition of human 20S proteasome LMP2 activity in human RPMI-8226 cells overexpressing ABCB1 to IC50 for inhibition of human 20S proteasome LMP2 activity in human RPMI-8226 cells; format: cell-based
In short: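 Carfilzomib-resistant RPMI 8226/ABCB1 line, kept drug-free for two weeks, alongside parental RPMI 8226. Cells exposed to varying inhibitor concentrations for 72 h, n=3 per concentration. Lysates (5 μg protein, pH 8.0 Tris/EDTA/0.035% SDS buffer) read with 100 μM Ac-PAL-AMC at ex 360/em 460 nm every minute for 1 h. IC50 from curve fitting, mean ± SD.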

[11] = target: T3, Proteasome subunit beta type-9 (Homo sapiens, UniProt P28065); assay: Inhibition of human 20S proteasome LMP2 activity in human RPMI-8226 cells using Ac-PAL-AMC as fluorogenic substrate incubated for 72 hrs by fluorescence assay; format: cell-based
T3 sequence (P28065 whole entry): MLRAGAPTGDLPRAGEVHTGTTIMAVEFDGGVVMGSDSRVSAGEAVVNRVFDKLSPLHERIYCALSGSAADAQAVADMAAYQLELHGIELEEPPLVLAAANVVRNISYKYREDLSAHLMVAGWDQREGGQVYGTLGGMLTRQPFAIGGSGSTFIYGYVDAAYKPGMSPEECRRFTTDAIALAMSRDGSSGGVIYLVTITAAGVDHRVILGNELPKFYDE

[12] = Inhibition of human 20S proteasome Y using Ac-nLPnLD-AMC as fluorogenic substrate measured every minute for 1 hr by fluorescence assay
In short: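 Preincubated 1 h with inhibitor at 3-10,000 nM (8 concentrations). Substrates at 100 μM: Ac-PAL-AMC (LMP2), Ac-nLPnLD-AMC (Y), Ac-ANW-AMC (LMP7). Ac-WLA-AMC (X) at 20 μM. AMC fluorescence (360/460 nm) read each minute for 1 h; 3 replicates.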

[13] = Effect on RPE structural integrity in ICR mouse by immunostaining based confocal microscopic analysis; format: ADME
In short: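 RPE collected after behavioral testing from treated Tg2576 mice and from age-matched non-transgenic ICR mice. Eyecups dissected in ice-cold PBS and retina removed. Tissue permeabilized with 0.2% Triton X-100 for 15 min, blocked with 3% BSA, then anti-β-catenin (1:100) overnight at 4 °C. Alexa 555 secondary 2 h, imaged by confocal microscopy.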

For C[C@]1(C(=O)[C@H](Cc2ccccc2)NC(=O)[C@@H]2Cc3ccc(cc3)OCCCCCCCC(=O)N3CCC[C@H]3C(=O)N2)CO1, the Activity (Mus musculus [1]) was “Active”, the Stability [2] was “Stable” and the inhibition [3] was “Active”. The Activity (Mus musculus [4]) was “Active”, the inhibition [5] was “inactive” and the Activity [6] was “Non-Toxic”. The IC50 [7] was 399 nM, the Activity (Mus musculus [8]) was “Active” and the inhibition [9] was “Active”. The inhibition [10] was “Active”, the Ratio IC50 (Homo sapiens) was 3.3 and the IC50 [11] was 32.7 nM. The IC50 [12] was 8.38 µM and the Activity [13] was “Non-Toxic”.
